This passage reports Activity, C50 and ΔTm results from ChEMBL document CHEMBL3108767, “Thioester Bonds of Thiocoraline Can Be Replaced with NMe-Amide Bridges without Affecting Its DNA-Binding Properties” (ACS Med Chem Lett, 2014).

Active and inactive are the calls of the source. No cut-off for these calls is given here.

What is called ΔTm is the shift of the melting midpoint relative to a reference.

Experiment [1] is described as follows: Binding affinity to 3'-end [alpha32P]dATP labeled tyrT plasmid DNA (unknown origin) assessed as change in band shift at 10 to 50 uM. The procedure, abridged:
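tyrT DNA fragment incubated with ligand; a control lane received the solvent conditions alone. Samples were run on a native gel, and binding was scored as DNA bands that migrated more slowly than the control.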

Experiment [2] in a line: Binding affinity to [alpha-32P]dATP labeled HexB DNA (unknown origin) at 0.1 to 500 uM by DNase 1 footprinting assay. The procedure, abridged: (§1)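 Each radiolabeled fragment (MS2, HexA or HexB) incubated with ligand at 14 concentrations from 500 down to 0.1 μM, then cleaved with DNase I. Gel tracks compared with GA purine markers and solvent-only DNA to find regions of attenuated cleavage as footprints.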

A short description of experiment [3]: Binding affinity to [alpha-32P]dATP labeled MS2 DNA (unknown origin) at 0.1 to 500 uM by DNase 1 footprinting assay. Put shortly: as §1
The next experiment concerns DNA. In words: Binding affinity to [alpha-32P]dATP labeled HexA DNA (unknown origin) at 0.1 to 500 uM by DNase 1 footprinting assay.
A short description of experiment [4]: Binding affinity to CGTACG HexB DNA (unknown origin) by DNase 1 footprinting assay. Put shortly: (§2)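 Radiolabeled MS2, HexA or HexB DNA fragments incubated with ligand at 14 concentrations (500, 400, 300, 200, 100, 80, 60, 40, 20, 10, 5, 1, 0.5, 0.1 μM), then digested with DNase I. Products resolved on gels alongside GA purine markers and solvent-only DNA controls. C50 is the ligand concentration that reduced footprint band intensity by 50%.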

Experiment [5] is described as follows: Binding affinity to ATGGAT MS2 DNA (unknown origin) by DNase 1 footprinting assay. The procedure, abridged:
as §2

Experiment [6] in a line: Binding affinity to ACGACT MS2 DNA (unknown origin) by DNase 1 footprinting assay. The procedure, abridged:
as §2

Experiment [7] in a line: Binding affinity to GGATAG MS2 DNA (unknown origin) by DNase 1 footprinting assay. The procedure, abridged: as §2
A short description of experiment [8]: Binding affinity to GACGTA MS2 DNA (unknown origin) by DNase 1 footprinting assay. The procedure, abridged:
as §2

Experiment [9] can be described thus: Binding affinity to fluorophore labeled FAM-GTGCAC-dabcyl (unknown origin) assessed as change in melting temperature at 100 uM by fluorescence assay. The procedure, abridged: (§3)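 Duplexes made from fluorescently labeled oligonucleotides, each carrying the site of interest at its center. Melting run at 0.25 μM duplex DNA in 10 mM sodium phosphate pH 7.4 with 100 mM NaCl. Relative fluorescence was followed against temperature and normalized to the same initial value. First derivatives of the melting profiles were used to read transitions.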

Experiment [10] in a line: Binding affinity to fluorophore labeled FAM-ACATCT-dabcyl (unknown origin) assessed as change in melting temperature at 100 uM by fluorescence assay. The procedure, abridged:
as §3

Experiment [11] in a line: Binding affinity to fluorophore labeled FAM-ACATGT-dabcyl (unknown origin) assessed as change in melting temperature at 100 uM by fluorescence assay. Put shortly: as §3
A short description of experiment [12]: Binding affinity to fluorophore labeled FAM-AATATT-dabcyl (unknown origin) assessed as change in melting temperature at 100 uM by fluorescence assay. Put shortly:
as §3

Experiment [13] in a line: Binding affinity to fluorophore labeled FAM-CACGTG-dabcyl (unknown origin) assessed as change in melting temperature at 100 uM by fluorescence assay. Put shortly:
as §3

A short description of experiment [14]: Binding affinity to CGCGAT HexB DNA (unknown origin) by DNase 1 footprinting assay. Put shortly: as §2
The nature of experiment [15]: Binding affinity to CTCGAG HexB DNA (unknown origin) by DNase 1 footprinting assay. Put shortly: as §2
Experiment [16] can be described thus: Binding affinity to TATATA HexB DNA (unknown origin) by DNase 1 footprinting assay. The procedure, abridged: as §2

`COCCOCCOCC(=O)NC[C@H]1C(=O)N(C)C[C@@H](NC(=O)c2nc3ccccc3cc2O)C(=O)NCC(=O)N(C)[C@H]2CSSC[C@@H](C(=O)N1C)N(C)C(=O)CNC(=O)[C@H](NC(=O)c1nc3ccccc3cc1O)CN(C)C(=O)[C@H](CNC(=O)COCCOCCOC)N(C)C2=O`: the result in [1] was inactive.
Take `CS[C@H]1SC[C@H]2C(=O)N(C)[C@@H](C(C)C)C(=O)OC[C@@H](NC(=O)c3cnc4ccccc4n3)C(=O)N[C@@H](C)C(=O)N(C)[C@@H]1C(=O)N(C)[C@@H](C(C)C)C(=O)OC[C@@H](NC(=O)c1cnc3ccccc3n1)C(=O)N[C@@H](C)C(=O)N2C`: the result (in experiment [1]; in [2]; in experiment [3]; in the experiment with DNA) was Active.
In the case of `CSC[C@H]1C(=O)N(C)C[C@@H](NC(=O)c2nc3ccccc3cc2O)C(=O)NCC(=O)N(C)[C@H]2CSSC[C@@H](C(=O)N1C)N(C)C(=O)CNC(=O)[C@H](NC(=O)c1nc3ccccc3cc1O)CN(C)C(=O)[C@H](CSC)N(C)C2=O`, the C50 in experiment [4] is 13 µM; in [5], 110 µM; in [6], 102 µM; in experiment [7], 131 µM; in [8] it was 95 µM; in experiment [14], 22 µM. Besides, the C50 in [15] was found to be 17 µM; in experiment [16], 28 µM. For the same compound, in [1], the outcome was Active. The ΔTm in experiment [9] is 0.7 °C; in [10], 2.2 °C; in experiment [11], 4.5 °C; in experiment [12], 1.4 °C; in experiment [13] it was 7.6 °C.
